# B1: PenB class A beta-lactamase (Burkholderia cenocepacia), B8R6A5 (protein)
# chain: MTYSSKRRTLLLAAATAPLVLTATACASRQAAAPDPATAAAAAAADAMAPAAAAATLADLERDAGGRLGVCAIDTASGRVIEHRAGERFPFCSTFKAMLSAAVLAQSVERPGLLQQRVKYTKADLVNYSPVSEKHVGAGMTVAALCEATIQYSDNSAANLLMKLIGGPSAVTAYARSIGDDAFRLDRWETELNTALPGDPRDTTTPAAMAASIRVLTLGDALPAAQRAQLVAWLRGNKVGDKRIRAGVPAGWTVGDKTGTGDYGTTNDAGVIWPTSRAPIVLAVYYTQTRADARAKDDVIASVARIVAQTFG
# Legend:
# [1] = tested on: Burkholderia cenocepacia; experiment: Antimicrobial activity against Burkholderia cenocepacia 09-54 expressing beta-lactamase PenB2; type: functional
# Procedure, shortened: (§1)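 MICs measured by broth microdilution and by Etest on clinical B. cenocepacia isolates grown for 18 h in Trypticase soy broth (30°C and 37°C). Susceptibility was read against CLSI guidelines.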
# [2] = tested on: Escherichia coli; experiment: Antimicrobial activity against Escherichia coli TOP10; type: functional
# Procedure, shortened: (§2)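 MICs by broth microdilution and Etest, interpreted per CLSI guidelines. Strains tested were host E. coli TOP10, and TOP10 carrying pBcSau13 (pBK-CMV vector, kanamycin-resistant) holding a Sau3AI fragment of B. cenocepacia 212 DNA that encodes PenB1.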
# [3] = tested on: Burkholderia cenocepacia; experiment: Antimicrobial activity against Burkholderia cenocepacia 212 expressing beta-lactamase PenB3; type: functional; procedure, shortened: as §1
# [4] = tested on: Burkholderia cenocepacia; experiment: Antimicrobial activity against Burkholderia cenocepacia 07-34 expressing beta-lactamase PenB1; type: functional; procedure, shortened: as §1
# [5] = tested on: Burkholderia cenocepacia; experiment: Antimicrobial activity against Burkholderia cenocepacia 5007902 expressing beta-lactamase PenB4; type: functional; procedure, shortened: as §1
# [6] = tested on: Escherichia coli; experiment: Antimicrobial activity against Escherichia coli TOP10 harboring beta-lactamase PenB1; type: functional; procedure, shortened: as §2
# [7] = tested on: Burkholderia cenocepacia; experiment: Antimicrobial activity against Burkholderia cenocepacia 09-54 expressing beta-lactamase PenB2 in presence of 4 ug/ml beta-lactamase inhibitor Tazobactam; type: functional
# Procedure, shortened: (§3)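 Isolates were cultured for 18 h in Trypticase soy broth (30°C and 37°C), then tested by microdilution and Etest. […] MICs were interpreted using CLSI guidelines.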
# [8] = tested on: Burkholderia cenocepacia; experiment: Antimicrobial activity against Burkholderia cenocepacia 07-34 expressing beta-lactamase PenB in presence of 4 ug/ml beta-lactamase inhibitor Tazobactam; type: functional; procedure, shortened: as §3
# [9] = tested on: Burkholderia cenocepacia; experiment: Antimicrobial activity against Burkholderia cenocepacia 5007902 expressing beta-lactamase PenB4 in presence of 4 ug/ml beta-lactamase inhibitor Tazobactam; type: functional; procedure, shortened: as §3
# [10] = tested on: Escherichia coli; experiment: Antimicrobial activity against Escherichia coli TOP10 in presence of 4 ug/ml beta-lactamase inhibitor Tazobactam; type: functional
# Procedure, shortened: (§4)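 E. coli TOP10 host, either plain or carrying the pBK-CMV clone pBcSau13 with the B. cenocepacia 212 insert. MICs by broth microdilution and Etest, read against CLSI guidelines.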
# [11] = tested on: Burkholderia cenocepacia; experiment: Antimicrobial activity against Burkholderia cenocepacia 212 expressing beta-lactamase PenB3 in presence of 4 ug/ml beta-lactamase inhibitor Tazobactam; type: functional; procedure, shortened: as §3
# [12] = tested on: Escherichia coli; experiment: Antimicrobial activity against Escherichia coli TOP10 harboring beta-lactamase PenB1 in presence of 4 ug/ml beta-lactamase inhibitor Tazobactam; type: functional; procedure, shortened: as §4
# [13] = substrate: C[C@H]1[C@H](NC(=O)/C(=N\OC(C)(C)C(=O)O)c2csc(N)n2)C(=O)N1S(=O)(=O)O; details: Burkholderia cenocepacia; 07-34
# [14] = substrate: CO/N=C(\C(=O)N[C@@H]1C(=O)N2C(C(=O)O)=C(COC(C)=O)CS[C@H]12)c1csc(N)n1; details: Burkholderia cenocepacia; 07-34
# [15] = substrate: C[C@@H](O)[C@H]1C(=O)N2C(C(=O)O)=C(SCCNC=N)C[C@H]12; details: Burkholderia cenocepacia; 07-34
# [16] = substrate: CO/N=C(\C(=O)N[C@@H]1C(=O)N2C(C(=O)O)=C(COC(N)=O)CS[C@H]12)c1ccco1; details: Burkholderia cenocepacia; 07-34
# [17] = substrate: C[C@@H](O)[C@H]1C(=O)N2C(C(=O)O)=C(S[C@@H]3CN[C@H](C(=O)N(C)C)C3)[C@H](C)[C@H]12; details: Burkholderia cenocepacia; 07-34
# [18] = substrate: CCN1CCN(C(=O)N[C@@H](C(=O)N[C@@H]2C(=O)N3[C@@H]2SC(C)(C)[C@@H]3C(=O)O)c2ccccc2)C(=O)C1=O; details: Burkholderia cenocepacia; 07-34
# [19] = substrate: CC1(C)S[C@@H]2[C@H](NC(=O)[C@H](N)c3ccccc3)C(=O)N2[C@H]1C(=O)O; details: Burkholderia cenocepacia; 07-34
# [20] = substrate: CC1(C)S[C@@H]2[C@H](NC(=O)Cc3ccccc3)C(=O)N2[C@H]1C(=O)O; details: Burkholderia cenocepacia; 07-34
# [21] = substrate: CC(=O)OCC1=C(C(=O)O)N2C(=O)[C@@H](NC(=O)Cc3cccs3)[C@H]2SC1; details: Burkholderia cenocepacia; 07-34
# [22] = substrate: CC(C)(O/N=C(\C(=O)N[C@@H]1C(=O)N2C(C(=O)[O-])=C(C[n+]3ccccc3)CS[C@H]12)c1csc(N)n1)C(=O)O; details: Burkholderia cenocepacia; 07-34
# [23] = substrate: CO/N=C(\C(=O)N[C@@H]1C(=O)N2C(C(=O)[O-])=C(C[N+]3(C)CCCC3)CS[C@H]12)c1csc(N)n1; details: Burkholderia cenocepacia; 07-34
# [24] = substrate: CC1(C)S[C@@H]2[C@H](NC(=O)[C@H](C(=O)O)c3ccsc3)C(=O)N2[C@H]1C(=O)O; details: Burkholderia cenocepacia; 07-34
# [25] = substrate: C[C@H]1[C@H](NC(=O)/C(=N\OC(C)(C)C(=O)O)c2csc(N)n2)C(=O)N1S(=O)(=O)O; details: Burkholderia cenocepacia; 07-34; remark: listed apart in the source
# [26] = substrate: CO/N=C(\C(=O)N[C@@H]1C(=O)N2C(C(=O)O)=C(COC(C)=O)CS[C@H]12)c1csc(N)n1; details: Burkholderia cenocepacia; 07-34; remark: listed apart in the source
# [27] = substrate: C[C@@H](O)[C@H]1C(=O)N2C(C(=O)O)=C(SCCNC=N)C[C@H]12; details: Burkholderia cenocepacia; 07-34; remark: listed apart in the source
# [28] = substrate: CO/N=C(\C(=O)N[C@@H]1C(=O)N2C(C(=O)O)=C(COC(N)=O)CS[C@H]12)c1ccco1; details: Burkholderia cenocepacia; 07-34; remark: listed apart in the source
# [29] = substrate: C[C@@H](O)[C@H]1C(=O)N2C(C(=O)O)=C(S[C@@H]3CN[C@H](C(=O)N(C)C)C3)[C@H](C)[C@H]12; details: Burkholderia cenocepacia; 07-34; remark: listed apart in the source
# [30] = substrate: CCN1CCN(C(=O)N[C@@H](C(=O)N[C@@H]2C(=O)N3[C@@H]2SC(C)(C)[C@@H]3C(=O)O)c2ccccc2)C(=O)C1=O; details: Burkholderia cenocepacia; 07-34; remark: listed apart in the source
# [31] = substrate: CC1(C)S[C@@H]2[C@H](NC(=O)[C@H](N)c3ccccc3)C(=O)N2[C@H]1C(=O)O; details: Burkholderia cenocepacia; 07-34; remark: listed apart in the source
# [32] = substrate: CC1(C)S[C@@H]2[C@H](NC(=O)Cc3ccccc3)C(=O)N2[C@H]1C(=O)O; details: Burkholderia cenocepacia; 07-34; remark: listed apart in the source
# [33] = substrate: CC(=O)OCC1=C(C(=O)O)N2C(=O)[C@@H](NC(=O)Cc3cccs3)[C@H]2SC1; details: Burkholderia cenocepacia; 07-34; remark: listed apart in the source
# [34] = substrate: CC(C)(O/N=C(\C(=O)N[C@@H]1C(=O)N2C(C(=O)[O-])=C(C[n+]3ccccc3)CS[C@H]12)c1csc(N)n1)C(=O)O; details: Burkholderia cenocepacia; 07-34; remark: listed apart in the source
# [35] = substrate: CO/N=C(\C(=O)N[C@@H]1C(=O)N2C(C(=O)[O-])=C(C[N+]3(C)CCCC3)CS[C@H]12)c1csc(N)n1; details: Burkholderia cenocepacia; 07-34; remark: listed apart in the source
# [36] = substrate: CC1(C)S[C@@H]2[C@H](NC(=O)[C@H](C(=O)O)c3ccsc3)C(=O)N2[C@H]1C(=O)O; details: Burkholderia cenocepacia; 07-34; remark: listed apart in the source
molecule,measurement,setting,value
CC(C)(O/N=C(\C(=O)N[C@@H]1C(=O)N2C(C(=O)[O-])=C(C[n+]3ccccc3)CS[C@H]12)c1csc(N)n1)C(=O)O [CEFTAZIDIME],MIC,[1],32 mg/L
same,MIC,[2],0.5 mg/L
same,MIC,[3],16 mg/L
same,MIC,[4],4 mg/L
same,MIC,[5],0.25 mg/L
same,MIC,[6],1 mg/L
CO/N=C(\C(=O)N[C@@H]1C(=O)N2C(C(=O)O)=C(COC(N)=O)CS[C@H]12)c1ccco1 [CEFUROXIME],MIC,[1],512 mg/L
same,MIC,[2],8 mg/L
same,MIC,[3],512 mg/L
same,MIC,[4],16 mg/L
same,MIC,[5],32 mg/L
same,MIC,[6],16 mg/L
C[C@@H](O)[C@H]1C(=O)N2C(C(=O)O)=C(SCCNC=N)C[C@H]12 [IMIPENEM ANHYDROUS],MIC,[1],16 mg/L
same,MIC,[3],16 mg/L
same,MIC,[4],8 mg/L
same,MIC,[5],8 mg/L
same,MIC,[6],0.5 mg/L
CCN1CCN(C(=O)N[C@@H](C(=O)N[C@@H]2C(=O)N3[C@@H]2SC(C)(C)[C@@H]3C(=O)O)c2ccccc2)C(=O)C1=O [PIPERACILLIN],MIC,[7],256 mg/L
same,MIC,[8],4 mg/L
same,MIC,[1],512 mg/L
same,MIC,[9],4 mg/L
same,MIC,[2],2 mg/L
same,MIC,[3],128 mg/L
same,MIC,[10],2 mg/L
same,MIC,[11],128 mg/L
same,MIC,[12],4 mg/L
same,MIC,[4],4 mg/L
same,MIC,[5],4 mg/L
same,MIC,[6],8 mg/L
CC1(C)S[C@@H]2[C@H](NC(=O)[C@H](C(=O)O)c3ccsc3)C(=O)N2[C@H]1C(=O)O [TICARCILLIN],MIC,[1],512 mg/L
same,MIC,[2],4 mg/L
same,MIC,[3],512 mg/L
same,MIC,[4],512 mg/L
same,MIC,[5],512 mg/L
same,MIC,[6],512 mg/L
B1,Km,[13],2500 µM
same,kcat,[13],30 s⁻¹
same,Km,[14],150 µM
same,kcat,[14],20 s⁻¹
same,Km,[15],60 µM
same,kcat,[15],0.1 s⁻¹
same,Km,[16],80 µM
same,kcat,[16],170 s⁻¹
same,Km,[17],2500 µM
same,kcat,[17],1 s⁻¹
same,Km,[18],10 µM
same,kcat,[18],5 s⁻¹
same,Km,[19],100 µM
same,kcat,[19],70 s⁻¹
same,Km,[20],25 µM
same,kcat,[20],130 s⁻¹
same,Km,[21],100 µM
same,kcat,[21],300 s⁻¹
same,Km,[22],3000 µM
same,kcat,[22],1.5 s⁻¹
same,Km,[23],1000 µM
same,kcat,[23],10 s⁻¹
same,Km,[24],60 µM
same,kcat,[24],15 s⁻¹
same,kcat/Km,[25],1e+07 M⁻¹ s⁻¹
same,kcat/Km,[26],130000 M⁻¹ s⁻¹
same,kcat/Km,[27],2e+06 M⁻¹ s⁻¹
same,kcat/Km,[28],2.1e+06 M⁻¹ s⁻¹
same,kcat/Km,[29],500 M⁻¹ s⁻¹
same,kcat/Km,[30],500000 M⁻¹ s⁻¹
same,kcat/Km,[31],700000 M⁻¹ s⁻¹
same,kcat/Km,[32],5.2e+06 M⁻¹ s⁻¹
same,kcat/Km,[33],3e+06 M⁻¹ s⁻¹
same,kcat/Km,[34],500000 M⁻¹ s⁻¹
same,kcat/Km,[35],1e+07 M⁻¹ s⁻¹
same,kcat/Km,[36],250000 M⁻¹ s⁻¹
